13 molecules from PubChem BioAssay can be followed below.

The source made the active and inactive calls.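 The calls were made as follows, unless noted: active = visually confirmed hit in the image check and inhibition above 20%; inconclusive = visually confirmed hit but inhibition not above 20%; inactive = no visual hit in the image check.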

For orientation: inhibition means the drop in the measured response relative to a control, in per cent.

Assay [1] is described as follows: inhibitors of TNFa-induced NFkB p65 translocation, primary screen, imaging, HUVEC, MLSMR starter and 10KST1 sets (AID 438;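 active = inhibition above 20% together with a positive visual image hit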;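 also: compound added about 3h40 before a 20 min TNFalpha stimulation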;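 as to inhibition: signal is the nuclear over cytoplasmic p65 intensity ratio per well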). To be noted: HUVEC TNFa-induced p65 nuclear translocation; cell count: measured here: nuclei count (cytotoxicity indicator), at 2.08 µM; inhibition: at 2 µM, stronger effect = higher value, 0% TNFa-plus-vehicle, 100% no-TNFa wells.
Assay [2] is described as follows: endothelial E-selectin expression blockers – imaging, HUVEC, immunofluorescence, MLSMR starter and 10KST1 sets, primary screen (AID 487).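 As to inhibition: signal is fraction of cell area covered by stained E-selectin grains.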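 As to nuclei count: 100% = median nuclei count of all wells on the same plate.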 The conditions noted are these: HUVEC TNFalpha-induced E-selectin immunofluorescence imaging, at 2 µM; inhibition: stronger effect = higher value; nuclei count: measured here: cell number, toxicity.
Assay [3] can be described thus: Primary imaging screen for DUSP6 inhibitors that restore phospho-Erk in transfected HeLa cells, chemical complementation (AID 609;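 active = compounds giving at least 50% inhibition in the cell-based MKP-3 phosphatase rescue imaging test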;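 as to inhibition: phospho-Erk level distribution per well compared with pooled transfected vehicle control wells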). To be noted: HeLa MKP-3 transfected, phospho-Erk imaging KS statistic, at 10 µM, cells stimulated with TPA for 15 min.
Assay [4] addresses Dual specificity protein phosphatase 6 (Homo sapiens) (UniProt Q16828). The assay is described as above. The conditions noted are these: HeLa MKP-3 transfected, phospho-Erk imaging KS statistic; at 10 µM; stronger effect = higher value; cells stimulated with TPA for 15 min.
The target in assay [5] is Voltage-gated potassium channel subunit beta-2 (Rattus norvegicus) (UniProt P62483). The assay is described as follows: inhibitors of rat Kvbeta2 reductase activity – biochemical, NADPH fluorescence, primary screen (AID 622;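 active = fluorescence slope higher than the sample average by over 3 SD, cut at about -0.22 in these data, passing the limit was not always enough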;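 also: slope of raw intensity against log time taken from 70 to 1610 s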). The conditions noted are these: recombinant KvBeta, 4-cyanobenzaldehyde reduction, at 10 µM, stronger effect = higher value.
Assay [6] shares this target. Nature of the assay: enhancers of rat Kvbeta2 NADPH turnover – biochemical, NADPH fluorescence, primary screen (AID 623;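 active = NADPH fluorescence slope more negative than the mean of all samples by about 3 SD, 99.7% confidence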;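 also: fluorescence intensity change per second fitted from 20 to 320 s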). The conditions noted are these: Recombinant KvBeta, NADPH fluorescence decrease slope, 10 min; at 10 µM; stronger effect = lower value.
Assay [7] concerns the target Alpha-2C adrenergic receptor (Homo sapiens) (UniProt P18825). The assay is described as follows: compounds altering alpha2C-coupled GIRK flux – cell-based, HEK293 alpha2C/GIRK1/2, thallium flux, primary screen (AID 624;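 active = fluorescence slope after compound addition differing from the mean of all screened samples at 99.7% confidence, in either direction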;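 also: slope of fluorescence ratio to pre-addition baseline per second over 15 to 24 s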). The conditions noted are these: thallium flux BTC fluorescence, at 10 µM, actives lie on both sides.
Assay [8] is described as follows: inhibitors of larval lipid processing in zebrafish, primary screen, whole organism, PED6 fluorescence, gall bladder and intestine (AID 686;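 active = a full or partial loss of lipid-probe fluorescence in the fish gall bladder, intestine or both, judged by eye; inactive = no fluorescence loss, or compound toxic to the fish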;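 also: larvae 5 to 7 days old with five fish per well; signal comes from phospholipase A2 cleavage of quenched PED6 carried via bile; overnight exposure to compound and PED6 before scoring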). The conditions noted are these: Zebrafish larvae PED6 lipid processing, fluorescence scoring; screened at 20 µM (by protocol). The method in brief:
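System: live zebrafish larvae aged 5-7 days, whole organism; measure: graded gall bladder and intestinal fluorescence inhibition per well; incubation: overnight exposure; reagent: ingested quenched lipid PED6 at 100 nM; signal: By-eye fluorescence microscopy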

Assay [9] can be described thus: loss of swimming-algae plug formation – whole organism, Chlamydomonas reinhardtii, WT vs cilia-less mutant, absorbance, 96-well, primary screen (AID 463189;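 active = inhibition at or above 50% relative to wild type and mutant plate controls; inactive = inhibition below 50%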;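 also: 0% = wild type cc124 cells in DMSO and 100% = ciliumless bld1 mutant cells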). The conditions noted are these: Chlamydomonas reinhardtii gravitaxis, OD600 absorbance, 2 days; at 10 µM; stronger effect = higher value.
Setting [10] is: measured here: cell density z-score.
[11] abbreviates: measured here: nuclear c-Myc green intensity z-score.
Where [12] appears, read: measured here: nuclear pErk red intensity z-score, stronger effect = higher value.

Dual specificity protein phosphatase 6 (Homo sapiens), sequence (Q16828 whole entry, looked up): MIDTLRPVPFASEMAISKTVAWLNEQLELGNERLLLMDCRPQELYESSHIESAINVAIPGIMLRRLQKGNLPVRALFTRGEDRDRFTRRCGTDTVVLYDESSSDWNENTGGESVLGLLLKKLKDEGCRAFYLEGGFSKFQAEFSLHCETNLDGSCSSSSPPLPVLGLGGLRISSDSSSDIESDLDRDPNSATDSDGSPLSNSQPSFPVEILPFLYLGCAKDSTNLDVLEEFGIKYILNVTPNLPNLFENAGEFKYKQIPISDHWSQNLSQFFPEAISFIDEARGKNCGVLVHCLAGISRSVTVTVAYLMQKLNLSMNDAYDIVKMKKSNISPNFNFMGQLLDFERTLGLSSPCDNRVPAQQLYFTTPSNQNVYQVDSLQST
Voltage-gated potassium channel subunit beta-2 (Rattus norvegicus), sequence (P62483 whole entry, looked up): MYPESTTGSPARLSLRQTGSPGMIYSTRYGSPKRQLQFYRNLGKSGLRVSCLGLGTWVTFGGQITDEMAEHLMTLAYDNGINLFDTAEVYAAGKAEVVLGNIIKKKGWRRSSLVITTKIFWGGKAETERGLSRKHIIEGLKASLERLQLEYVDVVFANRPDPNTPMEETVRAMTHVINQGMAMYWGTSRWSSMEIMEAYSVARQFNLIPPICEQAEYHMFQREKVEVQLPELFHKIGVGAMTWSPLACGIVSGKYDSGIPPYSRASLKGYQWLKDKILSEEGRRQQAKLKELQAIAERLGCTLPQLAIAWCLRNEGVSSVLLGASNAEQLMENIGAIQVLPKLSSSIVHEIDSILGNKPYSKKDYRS
Alpha-2C adrenergic receptor (Homo sapiens), sequence (P18825 whole entry, looked up): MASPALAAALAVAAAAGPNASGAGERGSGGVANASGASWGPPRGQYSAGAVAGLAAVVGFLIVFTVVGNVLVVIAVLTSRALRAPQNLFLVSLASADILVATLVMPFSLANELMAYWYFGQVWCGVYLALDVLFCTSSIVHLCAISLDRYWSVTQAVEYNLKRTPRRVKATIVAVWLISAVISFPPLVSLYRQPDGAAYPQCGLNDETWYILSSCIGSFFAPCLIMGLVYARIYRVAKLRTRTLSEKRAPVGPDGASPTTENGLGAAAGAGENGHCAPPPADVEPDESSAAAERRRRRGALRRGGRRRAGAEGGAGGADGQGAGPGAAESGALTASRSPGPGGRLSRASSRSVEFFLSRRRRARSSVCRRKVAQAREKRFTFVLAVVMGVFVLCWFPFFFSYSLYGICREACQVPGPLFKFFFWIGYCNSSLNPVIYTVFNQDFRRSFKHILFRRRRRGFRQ

On to `c1coc(-c2nnc3sc(C4CCCCC4)nn23)c1`, for which the cell count in assay [1] amounted to 653. Besides, the inhibition in [1] is -0.1% (inactive); in assay [2], -85.2% (inactive); in assay [4], 1.12% (inactive); in assay [9], 77.6% (active). The molecule further had a nuclei count in [2] of 170%. In addition, the z-score in assay [3] (setting [10]) was -0.617; in [3] (setting [11]) it was -0.759; in [3] (setting [12]), -0.627. In addition, the fluorescence slope in assay [5] is -0.451 (inactive). Further, the NADPH fluorescence slope in assay [6] was -0.000143 (inactive). The slope in assay [7] is 0.00424 (inactive). Further, in assay [8], the molecule was classed as inactive.

With `COC(=O)c1sccc1NC(=O)c1c(C)cc(=O)oc1C`, the cell count in [1] worked out at 553. Also, the inhibition in [1] was 2.4% (inactive); in assay [2] it was -142% (inactive); in [4], -8.76% (inactive); in assay [9] it was -11.2% (inactive). This molecule gave a nuclei count in [2] of 138%. For the same molecule, the z-score is 0.942 in [3] (setting [10]), 0.338 in [3] (setting [11]) and -0.793 in [3] (setting [12]). The fluorescence slope in assay [5] is -0.515 (inactive). For the same molecule, in [6], the NADPH fluorescence slope was -3.4e-05 (inactive). In assay [7], the slope was 0.00537 (inactive). Moreover, the molecule was classed as inactive in assay [8].

For the molecule `COc1ccc(C(=O)CSC2=C(C#N)C3(CCCCC3)C(C#N)=C(N)N2)cc1`, the cell count in assay [1] worked out at 705. In addition, the inhibition in [1] is -13.2% (inactive); in assay [2] it was -25.4% (inactive); in assay [4], 2.71% (inactive); in [9], -3.04% (inactive). In assay [2], this molecule had a nuclei count of 192%. The z-score in assay [3] (setting [10]) is -0.688; in [3] (setting [11]), 1.18; in [3] (setting [12]), 0.232. The fluorescence slope in [5] is -0.393 (inactive). For the same molecule, the NADPH fluorescence slope in assay [6] was -3.2e-05 (inactive). Besides, the slope in assay [7] was 0.00422 (inactive). Moreover, the molecule was called inactive in [8].

Regarding `CC/C(C)=C1\SC(N2CCN(C(C)=O)CC2)=NC1=O`, the cell count in assay [1] worked out at 475. For the same molecule, the inhibition in assay [1] is -8.5% (inactive); in assay [2], -322% (inactive); in assay [4] it was 4.37% (inactive); in assay [9], -1.03% (inactive). Also, the nuclei count in assay [2] stood at 208%. Also, the z-score in [3] (setting [10]) is -0.503; in assay [3] (setting [11]), -0.13; in assay [3] (setting [12]) it was 0.531. In addition, the fluorescence slope in [5] is -0.377 (inactive). In addition, the NADPH fluorescence slope in assay [6] is -3.8e-06 (inactive). In assay [7], the slope is 0.00493 (inactive). Further, the outcome in assay [8] was inactive.

In the case of `Cc1cc(C)n(CC(=O)n2nc(C)cc2C)n1`, the cell count in [1] worked out at 519. The inhibition in [1] is -6.2% (inactive); in [2], -24.6% (inactive); in assay [4], 5.95% (inactive); in [9], 15% (inactive). For the same molecule, in [2], the nuclei count is 81.7%. Further, the z-score was found to be 0.222 in assay [3] (setting [10]), 0.17 in assay [3] (setting [11]) and 0.394 in [3] (setting [12]). Besides, the fluorescence slope in assay [5] is -0.492 (inactive). Besides, in assay [6], the NADPH fluorescence slope is -2.9e-05 (inactive). Moreover, the slope in assay [7] was 0.00514 (inactive). Besides, the outcome in [8] was inactive.

On to `Cc1cc(C)c(C#N)c(SCC(=O)N2CCN(Cc3ccccc3)CC2)n1`, for which, in [1], the cell count worked out at 660. Moreover, the inhibition in [1] was -29% (inactive); in assay [2], -68.1% (inactive); in assay [4] it was -7.28% (inactive); in assay [9], 8.58% (inactive). In assay [2], the nuclei count turned out to be 173%. Further, the values for the z-score in [3] (setting [10]), in [3] (setting [11]) and in assay [3] (setting [12]) were -1.99, 0.41 and 1.64, respectively. The fluorescence slope in assay [5] was -0.419 (inactive). For the same molecule, the NADPH fluorescence slope in [6] was -3.2e-05 (inactive). Further, the slope in assay [7] was 0.00644 (inactive). Also, the result in [8] was inactive.

As to `CCCCNC(=O)C(C#N)c1nc2ccccc2nc1N1CCN(Cc2ccc3c(c2)OCO3)CC1` (centres undefined), in assay [1], the cell count turned out to be 555. Moreover, the inhibition in [1] was -0.5% (inactive); in assay [2], 21.5% (inactive); in assay [4] it was 15% (inactive); in [9], 12.9% (inactive). Also, in assay [2], the nuclei count came to 145%. The z-score was -1.05 in [3] (setting [10]), -1.11 in assay [3] (setting [11]) and 1.27 in assay [3] (setting [12]). The fluorescence slope in [5] was -0.362 (inactive). In addition, the NADPH fluorescence slope in [6] was -1.5e-05 (inactive). In [7], the slope was 0.00451 (inactive). Also, the molecule was called inactive in [8].

With `N#Cc1ccc(-c2cccnc2)nc1SCC(=O)Nc1sc2c(c1C#N)CCC2`, the cell count in assay [1] is 539. Besides, the inhibition was -25.4% (inactive) in assay [1], -101% (inactive) in assay [2], -9.66% (inactive) in assay [4] and -0.076% (inactive) in assay [9]. The nuclei count in assay [2] was determined as 144%. The z-score in [3] (setting [10]) is 0.414; in [3] (setting [11]), 0.682; in [3] (setting [12]), 0.527. The fluorescence slope in [5] is -0.501 (inactive). The NADPH fluorescence slope in [6] is -5.3e-05 (inactive). In assay [7], the slope was 0.00453 (inactive). For the same molecule, the molecule was called inactive in assay [8].

In the case of `CCOc1ccc(-c2nn3c(-c4ccc(OC)cc4)nnc3s2)cc1`, the cell count in [1] stood at 620. The inhibition is -14.6% (inactive) in [1], -58.9% (inactive) in assay [2], 2.92% (inactive) in assay [4] and 5.79% (inactive) in assay [9]. In [2], the nuclei count worked out at 162%. Further, the z-score in assay [3] (setting [10]) was 0.559; in assay [3] (setting [11]), -1.74; in [3] (setting [12]), 0.0677. Moreover, the fluorescence slope in assay [5] was -0.443 (inactive). Further, the NADPH fluorescence slope in assay [6] is -7.7e-05 (inactive). For the same molecule, the slope in assay [7] was 0.00846 (inactive). Besides, in [8], the molecule was called inactive.

As for `CSc1nc(O)c(Cc2ccccc2)c(=O)[nH]1`, the cell count in [1] was 543. The inhibition was 5.9% (inactive) in assay [1], 23.6% (inactive) in [2], 1.6e-07% (inactive) in assay [4] and 33.4% (inactive) in assay [9]. This molecule displayed a nuclei count in assay [2] of 105%. Moreover, the z-score was -0.704 in assay [3] (setting [10]), -0.524 in assay [3] (setting [11]) and -0.136 in assay [3] (setting [12]). In assay [5], the fluorescence slope is -0.403 (inactive). The NADPH fluorescence slope in assay [6] is 2.5e-05 (inactive). The slope in [7] is 0.00553 (inactive). In addition, the outcome in assay [8] was inactive.

For `S=c1[nH]nc(-c2ccco2)n1Cc1ccccc1`, the cell count in assay [1] is 367. The inhibition was -8.2% (inactive) in assay [1], -105% (inactive) in assay [2], 11.9% (inactive) in assay [4] and -18.5% (inactive) in assay [9]. This molecule also showed a nuclei count in [2] of 110%. In addition, the z-score in [3] (setting [10]) was -1.5; in assay [3] (setting [11]), 1.31; in [3] (setting [12]), -1.88. Further, in assay [5], the fluorescence slope was -0.477 (inactive). The NADPH fluorescence slope in assay [6] is -0.000234 (inactive). The slope in assay [7] was 0.00534 (inactive). The call in assay [8] was inactive.

`Nc1nnc(CSCc2ccc(F)cc2)s1`: the cell count in [1] amounted to 537. The inhibition in assay [1] was 7% (inactive); in assay [2], 23.2% (inactive); in [4] it was -13.3% (inactive); in assay [9] it was 3.98% (inactive). The nuclei count in assay [2] worked out at 111%. For the same molecule, the z-score is -1.12 in [3] (setting [10]), 1.17 in assay [3] (setting [11]) and -0.516 in [3] (setting [12]). For the same molecule, the fluorescence slope in assay [5] was -0.473 (inactive). For the same molecule, the NADPH fluorescence slope in assay [6] is -2.4e-05 (inactive). For the same molecule, the slope in assay [7] is 0.00497 (inactive). Besides, the outcome in [8] was inactive.

On to `Oc1c(C=Nc2cccnc2)sc2ccccc12`, for which the cell count in [1] amounted to 623. For the same molecule, the inhibition in assay [1] is -14.4% (inactive); in assay [2], -17% (inactive); in assay [4], -20.4% (inactive); in assay [9] it was -14.9% (inactive). This molecule registered a nuclei count in assay [2] of 170%. Also, the z-score is 0.476 in assay [3] (setting [10]), 0.705 in assay [3] (setting [11]) and 1.13 in [3] (setting [12]). For the same molecule, in assay [5], the fluorescence slope is -0.405 (inactive). In addition, in [6], the NADPH fluorescence slope is -6e-05 (inactive). The slope in assay [7] was 0.0055 (inactive). Also, the result in assay [8] was inactive.
